In ChEMBL document CHEMBL4177676, “Discovery of new antimalarial agents: Second-generation dual inhibitors against FP-2 and PfDHFR via fragments assembely” (Bioorg Med Chem, 2017):
Where a name gives a salt, the structure may show the parent alone. Calls of active or inactive are those of the source. No cut-off for these calls is given here.

Legend:
[1] = target: T1, Bifunctional dihydrofolate reductase-thymidylate synthase (Plasmodium falciparum K1, UniProt P13922); experiment: Inhibition of Plasmodium falciparum DHFR
T1 sequence (P13922 whole entry): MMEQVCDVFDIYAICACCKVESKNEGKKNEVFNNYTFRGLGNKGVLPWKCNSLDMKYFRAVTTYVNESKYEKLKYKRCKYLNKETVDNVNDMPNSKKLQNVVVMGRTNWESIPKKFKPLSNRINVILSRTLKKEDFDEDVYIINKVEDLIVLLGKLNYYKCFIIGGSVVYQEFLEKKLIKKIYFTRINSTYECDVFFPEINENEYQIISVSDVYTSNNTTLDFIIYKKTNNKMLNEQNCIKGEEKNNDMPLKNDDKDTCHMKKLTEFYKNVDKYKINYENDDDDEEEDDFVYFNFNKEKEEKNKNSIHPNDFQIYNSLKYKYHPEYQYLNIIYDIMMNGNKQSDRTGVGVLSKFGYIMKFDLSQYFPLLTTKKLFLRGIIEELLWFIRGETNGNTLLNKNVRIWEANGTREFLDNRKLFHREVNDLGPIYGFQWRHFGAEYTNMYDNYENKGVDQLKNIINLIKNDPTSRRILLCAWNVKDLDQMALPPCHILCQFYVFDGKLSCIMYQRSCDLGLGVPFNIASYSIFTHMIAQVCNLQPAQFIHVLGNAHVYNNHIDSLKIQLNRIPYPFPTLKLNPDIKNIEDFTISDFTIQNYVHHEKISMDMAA
How it was run: (§1)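 Purified PfDHFR was preincubated with graded compound concentrations for 15 min on ice in 100 uM NADPH, 50 mM TES pH 7.0, 1 mM EDTA, 75 mM 2-mercaptoethanol and 1 mg/mL BSA. DHF was then added to start the reaction, and NADPH oxidation was followed at 340 nm. IC50 came from percent-inhibition versus concentration plots, three independent experiments.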

[2] = target: T2, Falcipain 2 (Plasmodium falciparum) (UniProt Q9N6S8); experiment: Inhibition of Plasmodium falciparum FP2 at 10 uM using Z-Leu-Arg-AMC as substrate preincubated for 30 min followed by substrate addition measured after 30 mins by spectrofluorimetric method
T2 sequence (whole entry): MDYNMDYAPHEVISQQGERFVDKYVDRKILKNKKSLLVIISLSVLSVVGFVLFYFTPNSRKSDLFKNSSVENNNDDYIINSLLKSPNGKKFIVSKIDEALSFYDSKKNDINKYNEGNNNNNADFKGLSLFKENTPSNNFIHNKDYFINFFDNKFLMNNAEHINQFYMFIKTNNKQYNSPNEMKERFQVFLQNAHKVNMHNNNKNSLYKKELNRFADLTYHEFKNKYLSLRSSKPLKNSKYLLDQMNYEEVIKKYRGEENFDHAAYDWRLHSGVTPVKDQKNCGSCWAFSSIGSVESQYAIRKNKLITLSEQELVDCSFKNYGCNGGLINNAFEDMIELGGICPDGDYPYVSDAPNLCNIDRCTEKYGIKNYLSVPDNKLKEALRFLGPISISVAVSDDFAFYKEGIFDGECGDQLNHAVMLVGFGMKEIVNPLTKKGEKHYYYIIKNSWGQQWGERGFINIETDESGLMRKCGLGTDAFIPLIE
How it was run: (§2)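 FP-2 (30 nM) was preincubated 30 min at room temperature with compound in 100 mM sodium acetate, 10 mM DTT, pH 5.5, with DMSO at most 1%. The fluorescence increase was then monitored for 30 min at room temperature. Percent inhibition was screened at 10 µM. IC50 values were fitted from percent inhibition versus concentration, using three independent experiments.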

[3] = target: Bifunctional dihydrofolate reductase-thymidylate synthase (Plasmodium falciparum K1) (UniProt P13922); experiment: Inhibition of Plasmodium falciparum DHFR at 10 uM using DHF as substrate preincubated for 15 mins followed DHF addition measured after 15 mins by spectrophotometric method
Chain of Bifunctional dihydrofolate reductase-thymidylate synthase (Plasmodium falciparum K1) (P13922 whole entry, looked up): as the sequence (P13922 whole entry) above
How it was run: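 Purified P. falciparum DHFR was preincubated 15 min on ice with compound in 100 uM NADPH, 50 mM TES pH 7.0, 1 mM EDTA, 75 mM 2-mercaptoethanol and 1 mg/mL BSA. DHF was then added to start the reaction. NADPH oxidation was followed at 340 nm, and percent inhibition was taken at 10 µM.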

Falcipain 2 [4] = target: T3, Falcipain 2 (Plasmodium falciparum, UniProt Q9N6S8); experiment: Inhibition of Plasmodium falciparum FP2 using Z-Leu-Arg-AMC as substrate preincubated for 30 min followed by substrate addition measured after 30 mins by spectrofluorimetric method; how it was run: as §2
T3 sequence (Q9N6S8 whole entry): T2 sequence (whole entry)

Falcipain 2 [5] = target: T3, Falcipain 2; experiment: Inhibition of Plasmodium falciparum FP2; how it was run: as §2
[6] = target: T1, Bifunctional dihydrofolate reductase-thymidylate synthase; experiment: Inhibition of Plasmodium falciparum DHFR using DHF as substrate preincubated for 15 mins followed DHF addition measured after 15 mins by spectrophotometric method; how it was run: as §1
Plasmodium falciparum [7] = experiment: Antimalarial activity against mid-ring stage of multidrug-sensitive Plasmodium falciparum 3D7 infected in human O-positive erythrocytes after 72 hrs by SYBR Green I dye-based fluorescence assay; type: functional, organism-based; conditions: 3D7, 72 h
How it was run: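 Cultures were synchronised with 5% sorbitol to over 80% rings, and parasites at mid-ring stage (6–10 h post-invasion) were used at 1% parasitemia and 2% hematocrit. […] Growth ran 72 h at 37 °C under 5% CO₂, 5% O₂, 90% N₂. Cells were lysed in saponin/Triton X-100 buffer with 5X SYBR Green I, kept 2 h in the dark, and fluorescence was read at 485/535 nm.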

Plasmodium berghei = experiment: In vivo antimalarial activity against Plasmodium berghei ANKA infected in BALB/c mouse assessed as reduction in parasitemia at 20 mg/kg, po administered daily for 4 days by Giemsa staining-based method; type: functional, organism-based
How it was run: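 BALB/c mice were infected with P. berghei ANKA. Starting 24 h later, they received 20 mg/kg test compound or control orally once daily for 4 days. Parasitemia was counted on Giemsa-stained blood smears every day over 10 days.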

Plasmodium falciparum [8] = experiment: Antimalarial activity against mid-ring stage of chloroquine-resistant Plasmodium falciparum Dd2 infected in human O-positive erythrocytes after 72 hrs by SYBR Green I dye-based fluorescence assay; type: functional, organism-based; conditions: Dd2, 72 h
How it was run: (§3)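 Sorbitol-synchronised (>80% ring) […] cultures were used at the mid-ring stage (6-10 h post-invasion), at 1% parasitemia and 2% hematocrit, with serial compound dilutions (Dd2 top concentration 10 µM). Incubation was 72 h at 37 °C under 5% CO₂/5% O₂/90% N₂. Cells were then lysed with saponin/Triton X-100 buffer containing 5X SYBR Green I, kept 2 h in the dark, and read at ex 485/em 535 nm.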

Plasmodium falciparum [9] = experiment: Antimalarial activity against mid-ring stage of Plasmodium falciparum Fab9 infected in human O-positive erythrocytes after 72 hrs by SYBR Green I dye-based fluorescence assay; type: functional, organism-based; conditions: Fab9, 72 h; how it was run: as §3
Plasmodium falciparum [10] = experiment: Antimalarial activity against mid-ring stage of Plasmodium falciparum GB4 infected in human O-positive erythrocytes after 72 hrs by SYBR Green I dye-based fluorescence assay; type: functional, organism-based; conditions: GB4, 72 h; how it was run: as §3
Plasmodium falciparum [11] = experiment: Antimalarial activity against mid-ring stage of multidrug-sensitive Plasmodium falciparum 3D7 infected in human O-positive erythrocytes at 20 uM after 72 hrs by SYBR Green I dye-based fluorescence assay; type: functional
Plasmodium falciparum [12] = experiment: Antimalarial activity against mid-ring stage of chloroquine-resistant Plasmodium falciparum Dd2 infected in human O-positive erythrocytes at 20 uM after 72 hrs by SYBR Green I dye-based fluorescence assay; type: functional

| Compound | inhibition [2] [%] | inhibition [3] [%] | IC50 (Falcipain 2 [4]) [µM] | IC50 [6] [nM] | other results |
| --- | --- | --- | --- | --- | --- |
| CC1(C)N=C(N)N=C(N)N1OCCCOc1cc(Cl)c(Cl)cc1Cl | – | – | – | – | IC50 [1]: 0.57 nM |
| Nc1nc(N)c2cc(NCc3ccc(CCNC(=O)c4ccc(Cl)cc4F)cc3)ccc2n1 | 62.4 | 68.2 | 9.1 | – | – |
| O=C(CCc1ccc(S(=O)(=O)NCCc2ccccc2)cc1)Nc1ccc2c(c1)OCCO2 | – | – | – | – | IC50 (Falcipain 2 [5]): 54.2 µM; IC50 [1]: 35500 nM |
| Nc1nc(N)c2cc(NCc3ccc(CCNC(=O)c4ccc5c(c4)OCO5)cc3)ccc2n1 | 59.2 | 100 | 5.1 | 26.2 | IC50 (Plasmodium falciparum [7]): 78.6 nM |
| COc1ccc(C(=O)NCCc2ccc(CNc3ccc4nc(N)nc(N)c4c3)cc2)cc1 | 21.2 | 95.1 | – | 157 | – |
| CC1(C)N=C(N)N=C(N)N1c1ccc(Cl)cc1 [CHLORCYCLOGUANIL HYDROCHLORIDE] | – | – | – | – | IC50 [1]: 1.5 nM |
| CC(C)C[C@H](NC(=O)[C@@H]1O[C@H]1C(=O)O)C(=O)NCCCCN=C(N)N | – | – | 0.0572 | – | – |
| Nc1nc(N)c2cc(NCc3ccc(CCNC(=O)c4ccc(F)cc4)cc3)ccc2n1 | 52.7 | 96.7 | 6.7 | 118 | IC50 (Plasmodium falciparum [7]): 391 nM |
| Nc1nc(N)c2cc(NCc3ccc(CCNC(=O)c4ccco4)cc3)ccc2n1 | 28.9 | 97.8 | – | 107 | – |
| Nc1nc(N)c2cc(NCc3ccc(CCNC(=O)c4ccc([N+](=O)[O-])cc4)cc3)ccc2n1 | 67 | 94.7 | 10 | 55.6 | IC50 (Plasmodium falciparum [7]): 105 nM |
| Nc1nc(N)c2cc(NCc3ccc(CCNC(=O)c4cccc(F)c4)cc3)ccc2n1 | 49.8 | 98.5 | – | 50.6 | – |
| Nc1nc(N)c2cc(NCc3ccc(CCNC(=O)Cc4ccccc4)cc3)ccc2n1 | 65 | 92.4 | 7.6 | 70.1 | IC50 (Plasmodium falciparum [7]): 266 nM |
| Nc1nc(N)c2cc(NCc3ccc(CCNC(=O)C4CCCCC4)cc3)ccc2n1 | 66.6 | 96 | 7.7 | 226 | – |
| Nc1nc(N)c2cc(NCc3ccc(CCNC(=O)c4ccc5ccccc5c4)cc3)ccc2n1 | 46.4 | 100 | – | 67.9 | – |
| COc1cccc(C(=O)NCCc2ccc(CNc3ccc4nc(N)nc(N)c4c3)cc2)c1 | 52.6 | 96.8 | 6.2 | 39.6 | IC50 (Plasmodium falciparum [7]): 60.5 nM; Activity (Plasmodium berghei): Active; IC50 (Plasmodium falciparum [8]): 2200 nM |
| Nc1nc(N)c2cc(NCc3ccc(CCNC(=O)c4ccccc4F)cc3)ccc2n1 | 44.6 | 100 | – | 180 | – |
| Nc1nc(N)c2cc(NCc3ccc(CCNC(=O)c4ccc5c(c4)OCCO5)cc3)ccc2n1 | 34.9 | 100 | – | 80.9 | – |
| CCc1nc(N)nc(N)c1-c1ccc(Cl)cc1 [PYRIMETHAMINE] | – | – | – | – | Activity (Plasmodium berghei): Active; IC50 (Plasmodium falciparum [8]): > 10000 nM |
| Nc1nc(N)c2cc(NCc3ccc(CCNC(=O)c4cccs4)cc3)ccc2n1 | 67.6 | 97.4 | 10 | 84.1 | IC50 (Plasmodium falciparum [7]): 53.1 nM; Activity (Plasmodium berghei): Active; IC50 (Plasmodium falciparum [8]): 1200 nM; IC50 (Plasmodium falciparum [9]): 14.2 nM; IC50 (Plasmodium falciparum [10]): 23.4 nM |
| COc1ccc(C(=O)NCCc2ccc(CNc3ccc4nc(N)nc(N)c4c3)cc2)cc1Cl | 37.6 | 51.2 | – | – | – |
| Nc1nc(N)c2cc(NCc3ccc(CCNC(=O)CCc4ccccc4)cc3)ccc2n1 | 55.2 | 98.6 | 4.9 | 185 | – |
| CC(C)(C)C1CCC(C(=O)NCCc2ccc(CNc3ccc4nc(N)nc(N)c4c3)cc2)CC1 (stereo not drawn) | 55.8 | 99.9 | 7.4 | 290 | – |
| Nc1nc(N)c2cc(NCc3ccc(CCNC(=O)c4ccncc4)cc3)ccc2n1 | 22.9 | 51.5 | – | – | – |
| COc1cc(OC)cc(C(=O)NCCc2ccc(CNc3ccc4nc(N)nc(N)c4c3)cc2)c1 | 41.1 | 100 | – | 32.1 | – |
| Cc1nc(N)nc(N)c1OCCCOc1cc(Cl)c(Cl)cc1Cl | – | – | – | – | IC50 [1]: 229 nM |
| COc1ccc(C(=O)NCCc2ccc(CNc3ccc4nc(N)nc(N)c4c3)cc2)cc1OC | 31.3 | 100 | – | 61.1 | – |
| C[C@@H]1CC[C@H]2[C@@H](C)C(=O)O[C@@H]3O[C@@]4(C)CC[C@@H]1[C@]32OO4 [ARTEMISININ] | – | – | – | – | IC50 (Plasmodium falciparum [7]): 4.1 nM; Activity (Plasmodium berghei): Active; IC50 (Plasmodium falciparum [9]): 5.2 nM; IC50 (Plasmodium falciparum [10]): 2.2 nM |
| COc1ccc(OC)c(CNc2ccc3nc(N)nc(N)c3c2Cl)c1 | – | – | – | – | IC50 [1]: 0.39 nM |
| Nc1nc(N)c2cc(NCc3ccc(CCNC(=O)c4ccc(C(F)(F)F)cc4)cc3)ccc2n1 | 21.5 | 96.4 | – | 21.3 | – |
| CCc1nnc(NC(=O)CCc2ccc(S(=O)(=O)Nc3ccc(F)cc3)cc2)s1 | 64.7 | 59.2 | 7 | 6300 | IC50 (Falcipain 2 [5]): 7 µM; IC50 [1]: 6300 nM; Activity (Plasmodium falciparum [11]): 7.9%; Activity (Plasmodium falciparum [12]): 6.2% |
